# Reference: ChEMBL document CHEMBL4330115, “Discovery of a new class of valosine containing protein (VCP/P97) inhibitors for the treatment of non-small cell lung cancer” (Bioorg Med Chem, 2019)
# Columns and labels:
# [1] = Half life in mouse liver microsomes at 1 uM after 60 mins by LC-MS analysis; format: ADME, Microsome
# [2] = Half life in human liver microsomes at 1 uM after 60 mins by LC-MS analysis; format: ADME, Microsome
# [3] = Half life in dog liver microsomes at 1 uM after 60 mins by LC-MS analysis; format: ADME, Canis lupus familiaris, Microsome
# [4] = Intrinsic clearance in mouse liver microsomes at 1 uM after 60 mins by LC-MS analysis; format: ADME, Microsome; conditions: 1 h
# [5] = Half life in rat liver microsomes at 1 uM after 60 mins by LC-MS analysis; format: ADME, Microsome
# [6] = Intrinsic clearance in rat liver microsomes at 1 uM after 60 mins by LC-MS analysis; format: ADME, Microsome; conditions: 1 h
# [7] = Intrinsic clearance in dog liver microsomes at 1 uM after 60 mins by LC-MS analysis; format: ADME, Canis lupus familiaris, Microsome; conditions: 1 h
# [8] = Half life in monkey liver microsomes at 1 uM after 60 mins by LC-MS analysis; format: ADME, Macaca mulatta, Microsome; conditions: rhesus monkey
# [9] = Intrinsic clearance in monkey liver microsomes at 1 uM after 60 mins by LC-MS analysis; format: ADME, Macaca mulatta, Microsome; conditions: rhesus monkey, 1 h
# [10] = Intrinsic clearance in human liver microsomes at 1 uM after 60 mins by LC-MS analysis; format: ADME, Microsome; conditions: 1 h
# [11] = molecular target: Transitional endoplasmic reticulum ATPase (Homo sapiens, UniProt P55072); experiment: Inhibition of human p97 using ATP as substrate after 60 mins by ADP-Glo assay
# A549 = experiment: Antiproliferative activity against human A549 cells after 72 hrs by CCK-8 assay; format: functional, cell-based; conditions: A549, 72 h
# [12] = Tmax in Sprague-Dawley rat at 30 mg/kg, ig administered as single dose by LC-MS/MS analysis; format: ADME, organism-based; conditions: in vivo, po
# How it was run: (§1)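 Male Sprague-Dawley rats received a single dose, iv by tail vein at 5 mg/kg or orally (ig) at 30 mg/kg. Vehicle was a solution of 40% PEG400, 10% castor oil, 5% EtOH and 45% buffered saline. Orbital sinus blood (0.1 mL) was taken into heparinized tubes at 2, 5, 15 and 30 min and at 1, 2, 4, 8 and 24 h, then centrifuged for plasma.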
# [13] = AUC (0 to infinity) in Sprague-Dawley rat at 5 mg/kg, iv administered as single dose by LC-MS/MS analysis; format: ADME, organism-based; design: dose 5 mg/kg, route intravenous, time infinity; conditions: in vivo; how it was run: as §1
# [14] = Cmax in Sprague-Dawley rat at 30 mg/kg, ig administered as single dose by LC-MS/MS analysis; format: ADME, organism-based; design: dose 30 mg/kg, route intragastric; conditions: in vivo, po; how it was run: as §1
# [15] = Oral bioavailability in Sprague-Dawley rat at 30 mg/kg administered as single dose by LC-MS/MS analysis; format: ADME, organism-based; conditions: in vivo; how it was run: as §1
# [16] = AUC (0 to t) in Sprague-Dawley rat at 30 mg/kg, ig administered as single dose by LC-MS/MS analysis; format: ADME, organism-based; conditions: in vivo, po; how it was run: as §1
# [17] = Half life in Sprague-Dawley rat at 5 mg/kg, iv administered as single dose by LC-MS/MS analysis; format: ADME, organism-based; conditions: in vivo; how it was run: as §1
# [18] = MRT in Sprague-Dawley rat at 30 mg/kg, ig administered as single dose by LC-MS/MS analysis; format: ADME, organism-based; conditions: in vivo, po; how it was run: as §1
# [19] = Cmax in Sprague-Dawley rat at 5 mg/kg, iv administered as single dose by LC-MS/MS analysis; format: ADME, organism-based; design: dose 5 mg/kg, route intravenous; conditions: in vivo; how it was run: as §1
# [20] = Half life in Sprague-Dawley rat at 30 mg/kg, ig administered as single dose by LC-MS/MS analysis; format: ADME, organism-based; conditions: in vivo, po; how it was run: as §1
# [21] = Tmax in Sprague-Dawley rat at 5 mg/kg, iv administered as single dose by LC-MS/MS analysis; format: ADME, organism-based; conditions: in vivo; how it was run: as §1
# [22] = AUC (0 to infinity) in Sprague-Dawley rat at 30 mg/kg, ig administered as single dose by LC-MS/MS analysis; format: ADME, organism-based; design: dose 30 mg/kg, route intragastric, time infinity; conditions: in vivo, po; how it was run: as §1
# [23] = MRT in Sprague-Dawley rat at 5 mg/kg, iv administered as single dose by LC-MS/MS analysis; format: ADME, organism-based; conditions: in vivo; how it was run: as §1
# [24] = AUC (0 to t) in Sprague-Dawley rat at 5 mg/kg, iv administered as single dose by LC-MS/MS analysis; format: ADME, organism-based; conditions: in vivo; how it was run: as §1
# Chain of Transitional endoplasmic reticulum ATPase (P55072 whole entry): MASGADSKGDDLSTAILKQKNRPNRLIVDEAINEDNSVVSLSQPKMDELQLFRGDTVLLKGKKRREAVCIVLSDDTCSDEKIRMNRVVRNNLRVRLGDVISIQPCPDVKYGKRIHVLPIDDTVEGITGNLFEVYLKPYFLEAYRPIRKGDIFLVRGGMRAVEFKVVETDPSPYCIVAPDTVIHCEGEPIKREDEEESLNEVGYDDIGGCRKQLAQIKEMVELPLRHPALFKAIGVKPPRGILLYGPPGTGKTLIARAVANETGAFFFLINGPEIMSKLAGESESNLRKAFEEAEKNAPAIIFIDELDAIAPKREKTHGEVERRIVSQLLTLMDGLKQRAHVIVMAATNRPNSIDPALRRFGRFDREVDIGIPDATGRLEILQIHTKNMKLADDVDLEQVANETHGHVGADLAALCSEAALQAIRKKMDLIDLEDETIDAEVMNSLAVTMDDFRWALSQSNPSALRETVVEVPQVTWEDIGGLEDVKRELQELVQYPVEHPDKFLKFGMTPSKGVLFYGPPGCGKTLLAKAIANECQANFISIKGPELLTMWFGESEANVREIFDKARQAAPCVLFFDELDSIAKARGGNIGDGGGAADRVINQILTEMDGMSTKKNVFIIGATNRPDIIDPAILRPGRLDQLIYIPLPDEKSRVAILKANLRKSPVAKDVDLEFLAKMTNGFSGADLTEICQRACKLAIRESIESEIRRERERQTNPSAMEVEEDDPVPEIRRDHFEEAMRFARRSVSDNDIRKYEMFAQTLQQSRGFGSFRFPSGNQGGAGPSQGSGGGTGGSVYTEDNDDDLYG
smiles,measurement,setting,value
Cc1cc2c(C(N)=O)cccc2n1-c1nc2c(c(NCc3ccccc3)n1)COCC2 [CB-5083],half-life at 1 µM,[1],141 min
same,half-life at 1 µM,[2],25.8 min
same,half-life at 1 µM,[3],36.5 min
same,CLint,[4],2.32 L/h/kg
same,half-life at 1 µM,[5],17 min
same,CLint,[6],8.79 L/h/kg
same,CLint,[7],3.28 L/h/kg
same,half-life at 1 µM,[8],14.7 min
same,CLint,[9],7.64 L/h/kg
same,CLint,[10],2.9 L/h/kg
NC(=O)c1cccc(Nc2nc3c(c(NCc4ccccc4)n2)COCC3)c1,IC50,[11],Not Active
C=CC(=O)Nc1cccc2c1cc(C)n2-c1nc2c(c(NCC3CC3)n1)COCC2,IC50,[11],Not Active
Cc1cc2c(C(N)=O)cccc2n1-c1nc2c(c(NCc3ccccc3)n1)CCCCC2,IC50,A549,2.6 µM
same,IC50,[11]; read-out: IC50,0.0828 µM
Cc1cc2c(NS(C)(=O)=O)cccc2n1-c1nc2c(c(NCc3ccccc3)n1)COCC2,IC50,A549,1.6 µM
same,Tmax,[12],160 min
same,half-life at 1 µM,[1],47.8 min
same,half-life at 1 µM,[2],42.3 min
same,AUC(0-inf),[13],7.42 µg·h/mL
same,Cmax,[14],0.191 µg/mL
same,bioavailability,[15],4.2%
same,half-life at 1 µM,[3],36.3 min
same,CLint,[4],6.85 L/h/kg
same,half-life at 1 µM,[5],16.8 min
same,AUC(0-t),[16],1.77 µg·h/mL
same,IC50,[11]; read-out: IC50,0.0364 µM
same,CLint,[6],8.92 L/h/kg
same,half-life,[17],218 min
same,MRT,[18],425 min
same,Cmax,[19],3.38 µg/mL
same,half-life,[20],274 min
same,Tmax,[21],3 min
same,CLint,[7],3.3 L/h/kg
same,AUC(0-inf),[22],2.56 µg·h/mL
same,half-life at 1 µM,[8],12.3 min
same,MRT,[23],271 min
same,CLint,[9],9.14 L/h/kg
same,CLint,[10],1.77 L/h/kg
same,AUC(0-t),[24],6.95 µg·h/mL
Cc1cc2c(C(N)=O)cccc2n1-c1nc2c(c(NCc3ccccc3)n1)CCCCCC2,IC50,[11]; read-out: IC50,0.12 µM
Cc1cc2c(NS(=O)(=O)c3ccccc3)cccc2n1-c1nc2c(c(NCc3ccccc3)n1)COCC2,IC50,[11]; read-out: IC50,0.135 µM
Cc1cc2c(C(N)=O)cccc2n1-c1nc2c(c(NCc3ccncc3)n1)COCC2,IC50,[11],Not Active
Cc1cc2c(NC(=O)CN3CCCC3)cccc2n1-c1nc2c(c(NCc3ccccc3)n1)COCC2,IC50,[11]; read-out: IC50,0.449 µM
Cc1cc2c(NC(=O)/C=C/CN(C)C)cccc2n1-c1nc2c(c(NCc3ccccc3)n1)COCC2,IC50,[11]; read-out: IC50,0.387 µM
C=CC(=O)Nc1cccc2c1cc(C)n2-c1nc2c(c(NCc3cccc4ccccc34)n1)COCC2,IC50,[11],Not Active
CC(=O)Nc1cccc2c1cc(C)n2-c1nc2c(c(NCc3ccccc3)n1)COCC2,IC50,[11]; read-out: IC50,0.129 µM
Cc1cc2c(C(N)=S)cccc2n1-c1nc2c(c(NCc3ccccc3)n1)COCC2,IC50,[11]; read-out: IC50,0.193 µM
Cc1cc2c(NS(=O)(=O)C3CC3)cccc2n1-c1nc2c(c(NCc3ccccc3)n1)COCC2,IC50,A549,2.1 µM
same,IC50,[11]; read-out: IC50,0.0346 µM
Cc1cc2c(NC(=O)CCl)cccc2n1-c1nc2c(c(NCc3ccccc3)n1)COCC2,IC50,[11]; read-out: IC50,0.308 µM
Cc1cc2c(C(N)=O)cccc2n1-c1nc2c(c(NCC3CC3)n1)COCC2,IC50,[11],Not Active
Cc1cc2c(NC(=O)/C=C/c3ccccc3)cccc2n1-c1nc2c(c(NCc3ccccc3)n1)COCC2,IC50,[11]; read-out: IC50,0.447 µM
Cc1cc2c(C(N)=O)cccc2n1-c1nccc(NCc2ccccc2)n1,IC50,[11]; read-out: IC50,0.161 µM
C=CC(=O)Nc1cccc2c1cc(C)n2-c1nc2c(c(NCc3ccncc3)n1)COCC2,IC50,[11]; read-out: IC50,5.1 µM
Cc1cc2c(NS(=O)(=O)C(F)(F)F)cccc2n1-c1nc2c(c(NCc3ccccc3)n1)COCC2,IC50,[11]; read-out: IC50,0.101 µM
CC(=O)Nc1cccc2c1ccn2-c1nc2c(c(NCc3ccccc3)n1)COCC2,IC50,[11]; read-out: IC50,0.922 µM
C=CC(=O)Nc1cccc2c1cc(C)n2-c1nc2c(c(NCc3ccccc3)n1)COCC2,IC50,A549,4.6 µM
same,IC50,[11]; read-out: IC50,0.0583 µM
Cc1cc2c(C(N)=O)cccc2n1-c1nc2c(c(NCCN3CCOCC3)n1)COCC2,IC50,[11],Not Active
